Experimental data of several laboratories.
Lines come from different studies, so protocols differ. Values after ≈ are worked out from the molar mass of the structure shown.

CN(C)[C@@H]1C(O)=C(C(N)=O)C(=O)[C@@]2(O)C(O)=C3C(=O)c4c(O)cccc4[C@@](C)(O)[C@H]3C[C@@H]12  MIC (Salmonella enterica; microbial growth; ENTERITIDIS; 20 h, pH 7.2): 2 µg/mL (≈ 4.5 µM)
O=C(Nc1cncc(-c2nc3ccccc3o2)c1)c1ccc(N2CCNCC2)c([N+](=O)[O-])c1  EC50 (BJ; cell growth or viability, ATP luminescence): > 20 µM
COC(=O)c1cccc(Nc2nccc(NC3CCCCC3)n2)c1  EC50 (BJ; cell growth or viability, ATP luminescence; 72 h): > 17 µM
O=c1cc(-c2ccc(O)cc2)oc2cc(O)cc(O)c12  inhibition (Helicobacter pylori; microbial growth, broth dilution; 3.9 µg/mL): 100%
CCN1CCN(c2cc3c(cc2F)c(=O)c(C(=O)O)cn3C2CC2)CC1  MIC (Salmonella enterica; microbial growth; F98, TYPHIMURIUM; 20 h, pH 7): 0.0313 µg/mL (≈ 0.0871 µM)
CCCCNc1ccnc(Nc2cccc(-c3cccnc3)c2)n1  EC50 (BJ; cell growth or viability, ATP luminescence; 72 h): > 17 µM
O=C(N[C@H](CO)[C@H](O)c1ccc([N+](=O)[O-])cc1)C(Cl)Cl  MIC (Salmonella enterica; microbial growth; 20 h, pH 7): 2 µg/mL (≈ 6.19 µM)
CONc1ccnc(Nc2cccc(-c3cccnc3)c2)n1  EC50 (BJ; cell growth or viability, ATP luminescence; 72 h): > 12 µM
O=C(O)c1ccc(O)cc1  inhibition (Helicobacter pylori; microbial growth, broth dilution; 125 µg/mL): 100%
CO/N=C(\C(=O)N[C@@H]1C(=O)N2C(C(=O)O)=C(CSc3nc(=O)c(=O)[nH]n3C)CS[C@H]12)c1csc(N)n1  MIC (Salmonella enterica; microbial growth; F98, TYPHIMURIUM; 20 h, pH 7.2): 0.125 µg/mL (≈ 0.225 µM)
CN(C)C/C=C/C(=O)Nc1cc2c(Nc3ccc(F)c(Cl)c3)ncnc2cc1O[C@H]1CCOC1  viability (KB-C2; cell growth or viability, ATP luminescence; 6 µM, 12 days, 3D culture): 92.7%
O=c1cc(-c2ccc(O)c(O)c2)oc2cc(O)cc(O)c12  inhibition (Helicobacter pylori; microbial growth, broth dilution; 1.95 µg/mL): 89.3%
CN(c1ccnc(Nc2cccc(-c3cccnc3)c2)n1)C1CCCCC1  EC50 (BJ; cell growth or viability, ATP luminescence; 72 h): > 8 µM
